Measurements reported in ChEMBL document CHEMBL4321820, “Identification and Optimization of Mechanism-Based Fluoroallylamine Inhibitors of Lysyl Oxidase-like 2/3” (J Med Chem, 2019).

Experiments:
[1] = target: T1, Lysyl oxidase homolog 2 (Homo sapiens, UniProt Q9Y4K0); test: Inhibition of recombinant human C-terminal His-tagged […] (1-774 residues) expressed in mouse myeloma cells using putrescine as substrate preincubated with enzyme for 30 mins followed by substrate addition and measured every 2.5 mins for 30 mins by Amplex-Red oxidation assay
T1 sequence (Q9Y4K0 whole entry): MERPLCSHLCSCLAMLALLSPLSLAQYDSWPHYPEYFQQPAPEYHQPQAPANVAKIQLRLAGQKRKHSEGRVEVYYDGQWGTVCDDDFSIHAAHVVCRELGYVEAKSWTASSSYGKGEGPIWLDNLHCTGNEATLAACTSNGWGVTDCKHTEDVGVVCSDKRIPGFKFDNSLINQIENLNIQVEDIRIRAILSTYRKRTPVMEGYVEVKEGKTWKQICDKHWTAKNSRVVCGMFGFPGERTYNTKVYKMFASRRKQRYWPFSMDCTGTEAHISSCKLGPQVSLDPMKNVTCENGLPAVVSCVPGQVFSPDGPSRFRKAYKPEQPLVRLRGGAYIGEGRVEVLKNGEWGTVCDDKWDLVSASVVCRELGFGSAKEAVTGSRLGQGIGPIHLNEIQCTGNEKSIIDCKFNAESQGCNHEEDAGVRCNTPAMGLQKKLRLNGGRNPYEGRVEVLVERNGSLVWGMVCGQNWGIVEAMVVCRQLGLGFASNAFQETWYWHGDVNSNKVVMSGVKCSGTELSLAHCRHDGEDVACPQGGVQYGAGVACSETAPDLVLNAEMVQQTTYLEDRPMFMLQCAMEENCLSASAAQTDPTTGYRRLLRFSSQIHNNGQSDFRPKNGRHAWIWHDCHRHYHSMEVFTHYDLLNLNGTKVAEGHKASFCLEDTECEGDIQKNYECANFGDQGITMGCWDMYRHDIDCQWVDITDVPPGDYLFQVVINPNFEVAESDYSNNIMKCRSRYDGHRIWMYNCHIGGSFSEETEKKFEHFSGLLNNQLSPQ
Summary of the method: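 LOXL2 enzyme preincubated with compound for 30 min at 37 °C, then Amplex Red (120 µM) / HRP (1.5 U/mL) mix containing 5 mM putrescine added. Buffer: 1.2 M urea, 50 mM sodium borate, pH 8.2. H2O2 fluorescence (ex 565/em 590) read every 2.5 min for 30 min at 37 °C; BAPN 100 µM as positive control; n≥2.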

[2] = target: T2, Protein-lysine 6-oxidase (Bos taurus, UniProt P33072); test: Inhibition of LOX in bovine aorta using putrescine as substrate preincubated with enzyme for 30 mins followed by substrate addition and measured every 2.5 mins for 30 mins by Amplex-Red oxidation assay; format: tissue-based
T2 sequence (P33072 whole entry): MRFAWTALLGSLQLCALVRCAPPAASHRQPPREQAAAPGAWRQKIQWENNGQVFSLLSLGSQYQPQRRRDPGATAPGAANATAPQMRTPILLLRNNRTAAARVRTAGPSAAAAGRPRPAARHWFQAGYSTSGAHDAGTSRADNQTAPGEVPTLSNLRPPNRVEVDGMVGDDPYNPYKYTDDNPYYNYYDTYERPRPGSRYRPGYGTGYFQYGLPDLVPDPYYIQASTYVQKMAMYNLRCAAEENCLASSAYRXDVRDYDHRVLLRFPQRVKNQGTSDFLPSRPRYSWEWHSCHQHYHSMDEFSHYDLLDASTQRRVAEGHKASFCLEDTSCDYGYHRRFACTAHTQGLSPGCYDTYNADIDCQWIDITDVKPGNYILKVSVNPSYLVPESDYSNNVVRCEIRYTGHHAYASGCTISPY
Summary of the method: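 LOX extracted from calf aorta after PBS washing with 4 M urea/50 mM borate pH 8.2, concentrated on 10 kDa filters into 1.2 M urea/borate with protease inhibitors. Preincubated 30 min at 37 °C with compound, then Amplex Red/HRP with 10 mM putrescine; fluorescence read every 2.5 min for 30 min.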

[3] = Substrate activity at AOC4 in dog serum assessed as compound oxidation by measuring oxidative turnover at 30 uM measured for 40 mins by horseradish peroxidase-coupled amplex red reagent-based fluorometric assay relative to DMSO; format: ADME, cell-free, Canis lupus familiaris
Summary of the method: (§1)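 Compound oxidation measured without substrate by peroxidase-coupled fluorometric read-out of resorufin formation over 40 min at 37 °C in HEPES buffer. Amplex Red 20 µM, HRP 4 U/ml, test compound at final 30 µM. Enzyme source was human recombinant SSAO or AOC4 from diluted dog serum. Benzylamine at 600 µM served as positive control. Signal is expressed relative to DMSO-only background, so a value near 1 means no turnover.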

[4] = target: T3, Amine oxidase [copper-containing] 3 (Homo sapiens, UniProt Q16853); test: Substrate activity at recombinant human SSAO assessed as compound oxidation by measuring oxidative turnover at 30 uM measured for 40 mins by horseradish peroxidase-coupled amplex red reagent-based fluorometric assay relative to DMSO; format: ADME; summary of the method: as §1
T3 sequence (Q16853 whole entry): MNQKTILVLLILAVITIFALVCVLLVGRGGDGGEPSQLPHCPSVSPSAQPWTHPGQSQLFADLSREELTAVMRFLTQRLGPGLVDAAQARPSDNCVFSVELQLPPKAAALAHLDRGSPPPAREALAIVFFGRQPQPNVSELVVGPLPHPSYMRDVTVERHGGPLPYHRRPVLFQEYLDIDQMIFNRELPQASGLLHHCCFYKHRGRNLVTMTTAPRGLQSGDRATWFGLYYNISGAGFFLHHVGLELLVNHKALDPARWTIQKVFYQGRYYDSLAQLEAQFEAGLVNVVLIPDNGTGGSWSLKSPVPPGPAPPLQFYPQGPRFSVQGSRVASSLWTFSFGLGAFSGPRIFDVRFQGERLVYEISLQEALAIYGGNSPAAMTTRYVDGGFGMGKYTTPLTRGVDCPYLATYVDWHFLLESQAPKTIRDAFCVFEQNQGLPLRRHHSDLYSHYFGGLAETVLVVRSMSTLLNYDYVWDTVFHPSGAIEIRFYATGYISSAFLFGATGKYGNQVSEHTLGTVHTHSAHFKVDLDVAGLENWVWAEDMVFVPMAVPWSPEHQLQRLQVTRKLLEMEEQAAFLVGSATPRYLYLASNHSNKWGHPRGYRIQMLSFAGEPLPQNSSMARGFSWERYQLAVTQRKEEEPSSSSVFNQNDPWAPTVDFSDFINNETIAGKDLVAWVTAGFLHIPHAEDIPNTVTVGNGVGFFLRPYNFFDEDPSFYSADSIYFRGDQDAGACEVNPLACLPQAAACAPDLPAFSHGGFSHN

IC50 ([1]; read-out: pIC50 (converted)) | IC50 ([2]; read-out: pIC50 (converted)) | fold change (FC) [3] | fold change (FC) [4] | IC50 ([1]; read-out: IC50) | IC50 ([2]; read-out: IC50) | SMILES
79.4 nM | 6310 nM | 1 | 2.4 | – | – | CCOC(=O)c1ccc2c(c1)c(-c1cccc(S(=O)(=O)N(C)C)c1)c(C)n2C/C(F)=C/CN.Cl
100 nM | 2000 nM | > 4 | 1.4 | – | – | Cc1c(-c2cccc(S(=O)(=O)N(C)C)c2)c2ccccc2n1C/C(F)=C/CN.Cl
– | – | 1 | 1 | 5 nM | 1780 nM | Cc1c(-c2cccc(S(=O)(=O)N(C)C)c2)c2cc(C(=O)O)ccc2n1C/C(F)=C/CN.Cl
